According to PubChem BioAssay AID602315 (Southern Research Specialized Biocontainment Screening …, 2012):
Inconclusive results are not listed. Active and inactive are the calls of the source.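 How the source made its calls: active means inhibition of 30% or more at any tested concentration; inactive means the rest, inconclusive results apart.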

target: M1-family alanyl aminopeptidase (Plasmodium falciparum 3D7); test: Inhibition of P. falciparum M1 alanyl aminopeptidase – biochemical, QFRET, set 3, counter-screen for PfM17LAP inhibitor project, dose response (AID 602315); settings: recombinant PfM1AAP, H-Leu-NHMec fluorogenic cleavage
Procedure, shortened: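 Evaluation: % inhibition and fitted IC50; test system: recombinant PfM1AAP enzyme; signal: fluorescence, ex 370/em 460 nm; buffer or medium: Tris pH 7.5 buffer with cobalt chloride; control set: enzyme-free wells as background reference; incubation: enzyme–substrate reaction 90 min at room temperature; also added: 0.1 mM H-Leu-NHMec; dosing: 10 doses, 100–0.2 µM, 1:2 steps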

IC50 [µM] | SMILES
28.2 | CCCCOc1ccc(C(C)C(=O)NO)cc1 (stereo not drawn)
16.7 | CCCOc1ccc(CC(=O)NO)cc1

The next lines start with the molecule.

SMILES | IC50 [µM]
CCCCOc1cccc(CC(=O)NO)c1 | 26
CCC(C)Oc1ccc(CC(=O)NO)cc1 (stereo not drawn) | 20.2

same assay, conditions: recombinant PfM1AAP, H-Leu-NHMec fluorogenic cleavage; at 100 µM (top of the series)

inhibition | SMILES
inactive | CCCCOc1ccc(C(C)(C)C(=O)NO)cc1
inactive | CCCCOc1ccc(C(C)(C)C(=O)O)cc1
inactive | CCCCOc1ccc(CN(O)C(=O)c2ccccc2)cc1
inactive | CCCCOc1ccc(C(C)C(=O)O)cc1 (stereo not drawn)
inactive | CCCCOc1ccc(CN(O)C(C)=O)cc1

More lines, now with the values behind:

SMILES | inhibition
CN(C)CCOc1ccc(CC(=O)O)cc1 | inactive
CCCCOc1ccc(C(C)C(=O)OC)cc1 (stereo not drawn) | inactive
O=C(NO)c1ccc2ccccc2c1 | inactive
CCCCOc1cccc(CC(=O)OC)c1 | inactive
